Data from the M2OR odorant receptor database.
Positions count from the first letter of the chain named.

Legend:
Details in all cases: stereoisomer not certain
OR4S2 (Homo sapiens) = biological target: T1, OR4S2 (Homo sapiens) (UniProt Q8NH73)
T1 sequence (whole entry): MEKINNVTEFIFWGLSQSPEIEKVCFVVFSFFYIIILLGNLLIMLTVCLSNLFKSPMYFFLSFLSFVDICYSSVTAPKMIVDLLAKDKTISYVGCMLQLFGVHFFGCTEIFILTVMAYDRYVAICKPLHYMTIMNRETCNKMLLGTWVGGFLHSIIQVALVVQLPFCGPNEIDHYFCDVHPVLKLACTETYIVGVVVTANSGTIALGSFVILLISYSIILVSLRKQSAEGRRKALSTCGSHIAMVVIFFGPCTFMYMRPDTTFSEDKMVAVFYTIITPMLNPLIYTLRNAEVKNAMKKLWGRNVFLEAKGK
Outline: (§1)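 Transient luciferase assays in mammalian cell lines were common, though methods varied by source. The values come from published papers and their supplementary material, with extra details from the original authors when needed. Responsive refers to a measured signal the original authors judged statistically different from baseline, and non-responsive (inactive) to the remainder.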

OR4X1 (Homo sapiens) = biological target: T2, OR4X1 (Homo sapiens) (UniProt Q8NH49)
T2 sequence (whole entry): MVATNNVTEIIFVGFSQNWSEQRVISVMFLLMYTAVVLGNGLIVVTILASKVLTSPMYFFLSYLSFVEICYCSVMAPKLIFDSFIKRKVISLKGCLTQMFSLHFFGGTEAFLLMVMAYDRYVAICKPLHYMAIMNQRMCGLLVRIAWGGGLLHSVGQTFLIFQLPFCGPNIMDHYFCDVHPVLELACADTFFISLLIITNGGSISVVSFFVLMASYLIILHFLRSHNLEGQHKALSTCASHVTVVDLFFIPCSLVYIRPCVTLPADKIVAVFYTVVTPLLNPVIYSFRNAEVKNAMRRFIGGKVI
Outline: as §1

OR4X2 (Homo sapiens) = biological target: T3, OR4X2 (Homo sapiens) (UniProt Q8NGF9)
T3 sequence (whole entry): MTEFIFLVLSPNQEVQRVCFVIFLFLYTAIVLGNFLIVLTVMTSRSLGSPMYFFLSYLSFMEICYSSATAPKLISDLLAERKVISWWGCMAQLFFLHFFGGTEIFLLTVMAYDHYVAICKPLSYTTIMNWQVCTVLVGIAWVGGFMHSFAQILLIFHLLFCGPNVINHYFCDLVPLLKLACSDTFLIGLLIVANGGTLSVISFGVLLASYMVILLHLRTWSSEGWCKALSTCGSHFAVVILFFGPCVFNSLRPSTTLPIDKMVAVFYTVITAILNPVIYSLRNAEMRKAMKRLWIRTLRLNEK
Outline: as §1

OR51A2 (Homo sapiens) = biological target: T4, OR51A2 (Homo sapiens) (UniProt Q8NGJ7)
T4 sequence (whole entry): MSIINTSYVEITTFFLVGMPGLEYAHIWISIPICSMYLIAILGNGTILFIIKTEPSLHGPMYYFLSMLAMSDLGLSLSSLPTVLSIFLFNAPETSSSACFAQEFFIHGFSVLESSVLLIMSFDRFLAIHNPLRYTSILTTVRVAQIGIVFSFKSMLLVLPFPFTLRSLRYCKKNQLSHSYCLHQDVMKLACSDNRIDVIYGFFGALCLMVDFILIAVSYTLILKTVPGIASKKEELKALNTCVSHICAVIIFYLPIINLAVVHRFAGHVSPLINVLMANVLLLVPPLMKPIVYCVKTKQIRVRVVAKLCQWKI
Outline: as §1

OR51A4 (Homo sapiens) = biological target: T5, OR51A4 (Homo sapiens) (UniProt Q8NGJ6)
T5 sequence (whole entry): T4 sequence (whole entry) with G59E, T94I, S97N, S167N, P227L, E235Q, G267R, M288T, K289N, W311R
Outline: as §1

OR51A7 (Homo sapiens) = biological target: T6, OR51A7 (Homo sapiens) (UniProt Q8NH64)
T6 sequence (whole entry): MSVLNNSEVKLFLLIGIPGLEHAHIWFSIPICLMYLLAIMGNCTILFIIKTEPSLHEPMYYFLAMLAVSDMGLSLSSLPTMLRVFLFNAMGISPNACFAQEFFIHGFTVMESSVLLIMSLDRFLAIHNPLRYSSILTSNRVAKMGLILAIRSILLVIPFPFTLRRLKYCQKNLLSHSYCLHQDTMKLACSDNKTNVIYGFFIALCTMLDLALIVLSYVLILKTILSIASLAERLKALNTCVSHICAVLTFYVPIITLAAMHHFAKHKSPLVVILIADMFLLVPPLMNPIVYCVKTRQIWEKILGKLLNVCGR
Outline: as §1

OR51B2 (Homo sapiens) = biological target: T7, OR51B2 (Homo sapiens) (UniProt Q9Y5P1)
T7 sequence (whole entry): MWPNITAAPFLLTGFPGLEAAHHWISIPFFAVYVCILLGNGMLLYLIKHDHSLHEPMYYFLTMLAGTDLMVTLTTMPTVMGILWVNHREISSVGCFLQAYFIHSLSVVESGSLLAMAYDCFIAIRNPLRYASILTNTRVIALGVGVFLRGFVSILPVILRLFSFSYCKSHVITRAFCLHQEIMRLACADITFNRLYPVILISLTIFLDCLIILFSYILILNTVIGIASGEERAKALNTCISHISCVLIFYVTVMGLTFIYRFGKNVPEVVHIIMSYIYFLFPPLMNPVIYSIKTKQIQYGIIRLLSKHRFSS
Outline: as §1

OR51B4 (Homo sapiens) = biological target: T8, OR51B4 (Homo sapiens) (UniProt Q9Y5P0)
T8 sequence (whole entry): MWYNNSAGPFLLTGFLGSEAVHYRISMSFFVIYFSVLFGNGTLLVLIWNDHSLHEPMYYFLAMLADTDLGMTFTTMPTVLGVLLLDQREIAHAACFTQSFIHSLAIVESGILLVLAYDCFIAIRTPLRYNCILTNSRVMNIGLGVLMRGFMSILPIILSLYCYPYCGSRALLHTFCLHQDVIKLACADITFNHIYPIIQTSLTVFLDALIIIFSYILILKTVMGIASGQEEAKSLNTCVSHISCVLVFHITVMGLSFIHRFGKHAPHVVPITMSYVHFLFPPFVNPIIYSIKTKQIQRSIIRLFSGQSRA
Outline: as §1

OR51B5 (Homo sapiens) = biological target: T9, OR51B5 (Homo sapiens) (UniProt Q9H339)
T9 sequence (whole entry): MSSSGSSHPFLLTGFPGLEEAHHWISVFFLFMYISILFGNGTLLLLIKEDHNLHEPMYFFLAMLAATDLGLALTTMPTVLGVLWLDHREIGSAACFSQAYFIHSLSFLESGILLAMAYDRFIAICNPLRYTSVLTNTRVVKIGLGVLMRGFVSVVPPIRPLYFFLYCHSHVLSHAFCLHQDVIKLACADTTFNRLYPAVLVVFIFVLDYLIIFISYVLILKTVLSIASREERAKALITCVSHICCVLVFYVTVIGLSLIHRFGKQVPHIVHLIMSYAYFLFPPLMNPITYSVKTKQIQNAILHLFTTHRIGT
Outline: as §1

OR51B6 (Homo sapiens) = biological target: T10, OR51B6 (Homo sapiens) (UniProt Q9H340)
T10 sequence (whole entry): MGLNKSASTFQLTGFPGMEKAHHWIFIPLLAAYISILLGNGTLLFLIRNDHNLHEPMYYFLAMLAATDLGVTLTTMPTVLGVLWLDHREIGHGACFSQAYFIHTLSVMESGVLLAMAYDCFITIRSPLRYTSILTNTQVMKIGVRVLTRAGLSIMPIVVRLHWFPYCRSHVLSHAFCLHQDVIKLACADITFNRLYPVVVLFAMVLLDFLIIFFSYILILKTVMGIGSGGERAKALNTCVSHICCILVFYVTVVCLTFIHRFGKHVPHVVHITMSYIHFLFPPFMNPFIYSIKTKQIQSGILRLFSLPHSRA
Outline: as §1

OR51D1 (Homo sapiens) = biological target: T11, OR51D1 (Homo sapiens) (UniProt Q8NGF3)
T11 sequence (whole entry): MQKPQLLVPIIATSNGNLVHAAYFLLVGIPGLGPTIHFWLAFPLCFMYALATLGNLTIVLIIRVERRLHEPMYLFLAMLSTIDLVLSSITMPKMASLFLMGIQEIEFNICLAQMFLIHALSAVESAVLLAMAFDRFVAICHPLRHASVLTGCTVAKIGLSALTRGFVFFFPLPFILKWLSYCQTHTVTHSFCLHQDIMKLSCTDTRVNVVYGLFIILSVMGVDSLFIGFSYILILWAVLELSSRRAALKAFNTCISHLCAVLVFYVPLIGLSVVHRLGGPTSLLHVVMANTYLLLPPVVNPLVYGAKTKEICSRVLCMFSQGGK
Outline: as §1

OR51E1 (Homo sapiens) = biological target: T12, OR51E1 (Homo sapiens) (UniProt Q8TCB6)
T12 sequence (whole entry): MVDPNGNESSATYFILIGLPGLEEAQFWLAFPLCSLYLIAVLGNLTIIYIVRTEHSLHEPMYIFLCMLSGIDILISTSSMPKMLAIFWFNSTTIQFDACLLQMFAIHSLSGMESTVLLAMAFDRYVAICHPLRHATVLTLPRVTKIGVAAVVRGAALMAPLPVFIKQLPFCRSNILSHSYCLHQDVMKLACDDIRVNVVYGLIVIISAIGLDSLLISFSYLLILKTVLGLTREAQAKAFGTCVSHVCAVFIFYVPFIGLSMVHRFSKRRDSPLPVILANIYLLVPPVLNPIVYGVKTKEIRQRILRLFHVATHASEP
Outline: as §1

OR51E2 (Homo sapiens) = biological target: T13, OR51E2 (Homo sapiens) (UniProt Q9H255)
T13 sequence (whole entry): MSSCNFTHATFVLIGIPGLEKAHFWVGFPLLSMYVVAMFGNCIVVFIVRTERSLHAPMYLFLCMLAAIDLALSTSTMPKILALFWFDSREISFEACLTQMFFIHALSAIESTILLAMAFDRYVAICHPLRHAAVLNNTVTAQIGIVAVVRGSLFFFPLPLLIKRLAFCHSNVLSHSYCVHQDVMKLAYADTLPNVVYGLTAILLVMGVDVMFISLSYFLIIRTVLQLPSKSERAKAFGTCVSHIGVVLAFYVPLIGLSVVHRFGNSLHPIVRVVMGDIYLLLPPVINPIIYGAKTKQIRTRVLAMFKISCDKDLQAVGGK
Outline: as §1

OR51F1 (Homo sapiens) = biological target: T14, OR51F1 (Homo sapiens) (UniProt A6NGY5)
T14 sequence (whole entry): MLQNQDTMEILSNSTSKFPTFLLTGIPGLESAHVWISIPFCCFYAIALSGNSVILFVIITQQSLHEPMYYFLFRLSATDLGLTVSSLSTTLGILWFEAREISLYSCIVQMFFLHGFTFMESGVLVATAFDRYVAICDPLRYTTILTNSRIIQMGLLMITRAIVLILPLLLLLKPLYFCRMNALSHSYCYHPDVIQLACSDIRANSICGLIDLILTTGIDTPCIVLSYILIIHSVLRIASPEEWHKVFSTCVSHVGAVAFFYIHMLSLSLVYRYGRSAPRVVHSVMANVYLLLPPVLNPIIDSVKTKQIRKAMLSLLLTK
Outline: as §1

OR51F2 (Homo sapiens) = biological target: T15, OR51F2 (Homo sapiens) (UniProt Q8NH61)
T15 sequence (whole entry): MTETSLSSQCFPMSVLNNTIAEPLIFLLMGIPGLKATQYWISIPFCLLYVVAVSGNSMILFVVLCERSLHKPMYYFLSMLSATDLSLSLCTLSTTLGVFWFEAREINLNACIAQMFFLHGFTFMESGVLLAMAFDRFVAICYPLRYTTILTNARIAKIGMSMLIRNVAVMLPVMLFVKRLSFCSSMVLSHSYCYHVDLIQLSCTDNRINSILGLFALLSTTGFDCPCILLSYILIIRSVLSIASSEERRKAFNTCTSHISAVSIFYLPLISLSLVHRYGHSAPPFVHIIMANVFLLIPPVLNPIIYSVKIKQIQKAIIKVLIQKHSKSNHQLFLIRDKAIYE
Outline: as §1

OR51G1 (Homo sapiens) = biological target: T16, OR51G1 (Homo sapiens) (UniProt Q8NGK1)
T16 sequence (whole entry): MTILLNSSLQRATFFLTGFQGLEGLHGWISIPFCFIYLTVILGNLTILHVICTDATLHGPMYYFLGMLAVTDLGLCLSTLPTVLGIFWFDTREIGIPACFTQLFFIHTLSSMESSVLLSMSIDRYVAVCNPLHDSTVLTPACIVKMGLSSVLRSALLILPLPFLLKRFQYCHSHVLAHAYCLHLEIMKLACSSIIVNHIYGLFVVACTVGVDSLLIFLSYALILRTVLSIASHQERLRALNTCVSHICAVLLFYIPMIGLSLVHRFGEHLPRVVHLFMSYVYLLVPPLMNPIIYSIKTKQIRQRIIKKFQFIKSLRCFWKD
Outline: as §1

OR51G2 (Homo sapiens) = biological target: T17, OR51G2 (Homo sapiens) (UniProt Q8NGK0)
T17 sequence (whole entry): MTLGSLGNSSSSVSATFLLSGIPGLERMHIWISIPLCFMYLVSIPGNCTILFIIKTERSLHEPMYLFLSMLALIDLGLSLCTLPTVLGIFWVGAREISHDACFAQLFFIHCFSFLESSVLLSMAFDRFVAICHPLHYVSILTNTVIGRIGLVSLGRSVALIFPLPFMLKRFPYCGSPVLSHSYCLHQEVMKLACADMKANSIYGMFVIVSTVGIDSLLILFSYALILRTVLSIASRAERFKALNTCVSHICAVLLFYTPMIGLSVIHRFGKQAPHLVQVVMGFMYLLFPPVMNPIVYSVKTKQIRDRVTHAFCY
Outline: as §1

OR51I1 (Homo sapiens) = biological target: T18, OR51I1 (Homo sapiens) (UniProt Q9H343)
T18 sequence (whole entry): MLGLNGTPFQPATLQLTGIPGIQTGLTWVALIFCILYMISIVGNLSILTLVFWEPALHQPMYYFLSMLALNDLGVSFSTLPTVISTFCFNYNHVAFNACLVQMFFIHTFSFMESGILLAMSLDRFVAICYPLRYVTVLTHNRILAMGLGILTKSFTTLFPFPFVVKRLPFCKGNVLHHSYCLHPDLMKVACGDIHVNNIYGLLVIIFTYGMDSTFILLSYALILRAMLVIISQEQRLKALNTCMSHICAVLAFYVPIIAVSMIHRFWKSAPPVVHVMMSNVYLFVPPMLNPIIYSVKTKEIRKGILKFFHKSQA
Outline: as §1

Measured: odorant receptor agonist call;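 further: active if original authors judged signal statistically different from baseline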

CCCCCC(=O)C(C)C(C)=O (configuration not stated)
inactive: all assays above

CCCC(=O)CC
inactive: OR51B5 (Homo sapiens)

CCCCCCCCCC(=O)OCC
inactive: OR51B5 (Homo sapiens)

C=C(C)C1CC=C(C)CC1 (configuration not stated)
inactive: OR51B5 (Homo sapiens)

CC(C=O)Cc1ccc(C(C)(C)C)cc1 (configuration not stated)
inactive: OR51B5 (Homo sapiens)
